Article PMC6402543 (Nature, 2018)
Values after ≈ are worked out from the molar mass of the structure shown. Like-named read-outs stand apart in the source and are kept apart here.

Columns and labels:
Mouse pharmacokinetics = format: in vivo, Mouse (male, CD1); details: for F% based on AUC(0-inf): mouse
Stability in microsomes [1] = format: in vitro ADME, dog (beagle); details: Dog; 0.5 μM
Summary of the method: (§1)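 Liver microsomes of each stated species were incubated with test compound at 0.5 µM. Intrinsic clearance (Cli) is reported in mL/min/g tissue.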

[2] = tested on: L. donovani axenic amastigotes; experiment: Cidal axenic amastigote assay; format: cell-based; details: Leishmania donovani, read-out: Cidal axenic EC50
[3] = tested on: L. donovani promastigotes (LdBOB); experiment: Cell cycle analysis; format: cell-based, Leishmania donovani; details: 5x EC50 for 8 h
Rat pharmacokinetics = format: in vivo, Rat (male, SD)
THP-1 cells = experiment: THP-1 host cell toxicity in the intra-macrophage assay; format: cell-based; details: Homo sapiens, THP-1, read-out: THP-1 EC50
Stability in hepatocytes [4] = format: in vitro ADME; details: Human; 0.5 μM
Summary of the method: (§2)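 Test compound was incubated with hepatocytes of the stated species at 0.5 µM. The read-out is intrinsic clearance (Cli), expressed as mL/min/g tissue.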

Stability in hepatocytes [5] = format: in vitro ADME, mouse (CD1); details: Mouse; 0.5 μM
Summary of the method: as §2

[6] = tested on: L. donovani intramacrophage amastigotes (INMAC); experiment: Intra macrophage drug sensitivity assay; format: cell-based, Leishmania donovani; details: 5 RES clone 1 vs WT intramacrophage amastigotes
[7] = Non-GLP preclinical assessment of cardiovascular effects and genotoxicity
Stability in hepatocytes [8] = format: in vitro ADME, rat (Sprague Dawley); details: Rat; 0.5 μM
Summary of the method: as §2

[9] = tested on: L. donovani clinical isolates (LV9, SUKA 001, BHU1, DD8); format: cell-based, Leishmania donovani
Stability in hepatocytes [10] = format: in vitro ADME, dog (beagle); details: Dog; 0.5 μM
Summary of the method: as §2

Stability in microsomes [11] = format: in vitro ADME; details: Human; 0.5 μM
Summary of the method: as §1

[12] = Rat 7-day repeat dose oral toxicology; format: in vivo, rat (male Wistar Han); details: all doses tested
[13] = tested on: L. donovani axenic amastigotes; experiment: Rate-of-kill of axenic amastigotes; format: cell-based, Leishmania donovani
[14] = Solubility in simulated physiological media; format: physicochemical; details: fed simulated intestinal fluid (FeSSIF), pH 6.5
Stability in microsomes [15] = format: in vitro ADME, mouse (CD1); details: Mouse; 0.5 μM
Summary of the method: as §1

Stability in microsomes [16] = format: in vitro ADME, rat (Sprague Dawley); details: Rat; 0.5 μM
Summary of the method: as §1

[17] = tested on: L. donovani promastigotes (LdBOB); experiment: Promastigote drug sensitivity assay; format: cell-based, Leishmania donovani; details: for EC50: Leishmania donovani
[18] = tested on: L. donovani amastigotes (LV9); experiment: In vivo efficacy, mouse model of VL; set-up: species or system Leishmania donovani; details: 25 mg/kg bid, 10 days, oral
Summary of the method: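 Each treatment arm used 5 mice. Regimens were dosed once daily (uid) or twice daily (bid) for 5 or 10 days, and bid dosing for 10 days was run over a dose range. Parasite burden was scored as Leishman Donovan Units: amastigotes per 500 nucleated cells multiplied by organ weight in g. Read-out was reduction in parasite load.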

[19] = tested on: L. donovani amastigotes (LV9); details: uid; cited from earlier work
[20] = male, CD1, mouse, whole blood, iv, 1 mg/kg
[21] = male, CD1, mouse, whole blood, po, 10 mg/kg
[22] = male, CD1, mouse, whole blood, po, 100 mg/kg
[23] = male, CD1, mouse, whole blood, po, 300 mg/kg
[24] = male, Sprague Dawley, whole blood, iv, 1 mg/kg
[25] = male, Sprague Dawley, whole blood, po, 10 mg/kg
[26] = male, Sprague Dawley, whole blood, po, 100 mg/kg
[27] = male, Sprague Dawley, whole blood, po, 300 mg/kg

`C[C@H]1CN(c2n[nH]c3nc(N[C@H]4CC[C@H](NS(=O)(=O)CCC(F)(F)F)CC4)ncc23)CCO1` [Compound 7] showed an AUC(0-inf) (Mouse pharmacokinetics; [20]) of 104 ± 26 ng·h/mL, a Vd (Mouse pharmacokinetics; [20]) of 4 ± 0.5 L/kg and a clearance (Mouse pharmacokinetics; [20]) of 169 ± 50 mL/min/kg. For the same compound, the half-life (Mouse pharmacokinetics; [20]) was 0.3 ± 0.04 h, the AUC(0-inf) (Mouse pharmacokinetics; [21]) was 1460 ± 362 ng·h/mL and the Cmax (Mouse pharmacokinetics; [21]) was 561 ± 148 ng/mL. The Tmax (Mouse pharmacokinetics; [21]) was 2 h, the AUC(0-inf) (Mouse pharmacokinetics; [22]) was 39400 ± 23800 ng·h/mL and the Cmax (Mouse pharmacokinetics; [22]) was 8810 ± 1970 ng/mL. For the same compound, the Tmax (Mouse pharmacokinetics; [22]) was 3 h, the AUC(0-inf) (Mouse pharmacokinetics; [23]) was 66200 ng·h/mL and the Cmax (Mouse pharmacokinetics; [23]) was 11400 ± 4210 ng/mL. For the same compound, the Tmax (Mouse pharmacokinetics; [23]) was 5 h, the “F% based on AUC(0-inf)” value (Mouse pharmacokinetics; oral 10 mg/kg) was >100% and the “F% based on AUC(0-inf)” value (Mouse pharmacokinetics; oral 100 mg/kg) was >100%. The “F% based on AUC(0-inf)” value (Mouse pharmacokinetics; oral 300 mg/kg) was >100%, the “Microsomes Cli” value (Stability in microsomes [1]) was <0.4 mL/min/g tissue and the EC50 [2] was 100 nM. The “Effect on cell-cycle progression” value [3] was “accumulation of cells in G1 and in G2/M and a decrease in the proportion of cells in S phase”, the AUC(0-inf) (Rat pharmacokinetics; [24]) was 1510 ± 782 ng·h/mL and the Vd (Rat pharmacokinetics; [24]) was 0.4 ± 0.1 L/kg. The clearance (Rat pharmacokinetics; [24]) was 14 ± 9 mL/min/kg, the half-life (Rat pharmacokinetics; [24]) was 0.4 ± 0.2 h and the AUC(0-inf) (Rat pharmacokinetics; [25]) was 6480 ± 2490 ng·h/mL. It also gave a Cmax (Rat pharmacokinetics; [25]) of 1040 ± 261 ng/mL, a Tmax (Rat pharmacokinetics; [25]) of 2 h and an AUC(0-inf) (Rat pharmacokinetics; [26]) of 61200 ± 23600 ng·h/mL. For the same compound, the Cmax (Rat pharmacokinetics; [26]) was 8470 ± 3750 ng/mL, the Tmax (Rat pharmacokinetics; [26]) was 7.3 h and the AUC(0-inf) (Rat pharmacokinetics; [27]) was 136000 ± 24800 ng·h/mL. For the same compound, the Cmax (Rat pharmacokinetics; [27]) was 14800 ± 2680 ng/mL, the Tmax (Rat pharmacokinetics; [27]) was 7.3 h and the “F% based on AUC(0-inf)” value (Rat pharmacokinetics; oral 10 mg/kg) was 46 ±18%. For the same compound, the “F% based on AUC(0-inf)” value (Rat pharmacokinetics; oral 100 mg/kg) was 40 ± 15%, the “F% based on AUC(0-inf)” value (Rat pharmacokinetics; oral 300 mg/kg) was 51 ± 22% and the EC50 (THP-1 cells) was > 50000 nM. The “Hepatocytes Cli” value (Stability in hepatocytes [4]) was 0.5 mL/min/g tissue, the “Hepatocytes Cli” value (Stability in hepatocytes [5]) was 0.84 mL/min/g tissue and the Fold difference [6] was 5. For the same compound, the “Cardiovascular effects and genotoxicity” value [7] was “did not reveal any issues that would prevent further development”, the “Hepatocytes Cli” value (Stability in hepatocytes [8]) was 0.77 mL/min/g tissue and the “Variation in potency against a panel of Leishmania clinical-derived lines” value [9] was “less than 10 fold”. The “Hepatocytes Cli” value (Stability in hepatocytes [10]) was 0.31 mL/min/g tissue, the “Microsomes Cli” value (Stability in microsomes [11]) was 0.71 mL/min/g tissue and the “Adverse effects (clinical chemistry and histopathology)” value [12] was “no significant adverse effects”. The “Time at which compound was cytocidal” value ([13]; 0.2 μM) was 96 h, the “Time at which compound was cytocidal” value ([13]; 1.8 μM) was 48 h and the solubility at 4 h [14] was 25 µg/mL (≈ 50.9 µM). The “Microsomes Cli” value (Stability in microsomes [15]) was 0.52 mL/min/g tissue, the “Microsomes Cli” value (Stability in microsomes [16]) was <0.5 mL/min/g tissue and the Fold ([17]; 4-resistant clone 1, fold resistance vs wild type) was 20. For the same compound, the Fold ([17]; 4-resistant clone 2, fold resistance vs wild type) was 24, the Fold ([17]; 4-resistant clone 3, fold resistance vs wild type) was 48 and the Fold ([17]; 5-resistant clone 1, fold resistance vs wild type) was 41. The Fold ([17]; 5-resistant clone 2, fold resistance vs wild type) was 35, the Fold ([17]; 5-resistant clone 3, fold resistance vs wild type) was 22 and the “EC50 relative to WT” value ([17]; CRK12MUT and CYC9 co-overexpressing) was ~ 6 fold. For the same compound, the “EC50 relative to WT” value ([17]; CRK12MUT overexpressing) was ~ 3.4 fold, the “EC50 relative to WT” value ([17]; CRK12WT and CYC9 co-overexpressing) was ~ 3 fold and the EC50 ([17]; read-out: pEC50 (SD), 4-resistant clone 1 promastigotes (converted)) was 1580 nM. It also gave an EC50 ([17]; read-out: pEC50 (SD), 4-resistant clone 2 promastigotes (converted)) of 2000 nM, an EC50 ([17]; read-out: pEC50 (SD), 4-resistant clone 3 promastigotes (converted)) of 3980 nM and an EC50 ([17]; read-out: pEC50 (SD), 5-resistant clone 1 promastigotes (converted)) of 3160 nM. It also gave an EC50 ([17]; read-out: pEC50 (SD), 5-resistant clone 2 promastigotes (converted)) of 3160 nM, an EC50 ([17]; read-out: pEC50 (SD), 5-resistant clone 3 promastigotes (converted)) of 2000 nM and an EC50 ([17]; read-out: pEC50 (SD), Wild type (Age-matched) promastigotes (converted)) of 50.1 nM. The EC50 ([17]; read-out: pEC50 (SD), Wild type (Start clone) promastigotes (converted)) was 79.4 nM, the Fold ([17]; Wild type (Age-matched) promastigotes, fold vs wild type) was 1 and the Fold ([17]; Wild type (Start clone) promastigotes, fold vs wild type) was 1. The “Reduction in parasite load” value [18] was 99%.
For `CCCCCCCCCCCCCCCCOP(=O)([O-])OCC[N+](C)(C)C` [miltefosine], the “ED90 in a mouse model” value [19] is listed as 27 mg/kg.
